# High-throughput results as filed in PubChem BioAssay.
# Only some compounds are listed: those with a hit (about 5.6% of all), similar ones and a draw of the others.
# CHOP inh: blocks CHOP induction under ER stress; CHO-K1 CHOP-promoter luciferase, tunicamycin-induced, 15-18 h; 220,000 tested, 3.8% active; inhibition, % at 10 µM; AID 2732;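 active = compounds that reduced the stress-induced luciferase reporter signal by more than about 70% of percent inhibition, limit read from the data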
# CHOP UPR activ: activators of apoptotic arm of unfolded protein response (CHOP). CHO-CHOP luciferase reporter, UPR activation, luminescence; percent of tunicamycin response over DMSO baseline. activation, % at 10 µM. 330,000 tested, 0.34% active. AID 449763;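 active = at 10 µM dose, activation of 40% or more, normalized to positive control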
#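 System: CHO CHOP reporter cells. Amount: 500 cells per well. Buffer or medium: F12 medium, 10% FBS. Compound dosing: one dose, 10 µM in 0.5% DMSO. Incubation: 6 h compound exposure at 37 °C after overnight seeding. Technique: Steady-Glo luciferase luminescence. Benchmarks: tunicamycin and DMSO controls.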
# aDG glyco act: increases alpha dystroglycan glycosylation; Pro5-aDG cells, alpha-DG glycosylation AlphaScreen (IIH6); 0% Pro5, 100% B10-LARGE cell signal; activation, % at 10 µM; 360,000 tested, 0.22% active; AID 624168;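 active = activation of at least 8% versus controls, or a plate z-score of at least 8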;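 note: Pro5 are CHO cells carrying HIG-tagged alpha-DG that lacks glycosylation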
# MPTP block: blocks calcium-induced mitochondrial swelling; inhibition, % at 10 µM; AID 602449; isolated mouse mitochondria, Ca2+ swelling absorbance, 30 min; 360,000 tested, 1.4% active;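 active = inhibition of 50% or more, scaled per plate between neutral and stimulator controls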
# GRIN3A LBD mod: NR3A (human) ligand-binding domain modulation; NR3A LBD differential scanning fluorimetry, Tm shift; 0% = protein alone, 100% = glycine-bound protein; Tm shift relative to glycine control, % at 25 µM; 340,000 tested, 2.5% active; AID 1259313;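 active = melting temperature shift of at least 10% of the positive control shift, at one fixed dose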
# XBP1 UPR activ: activators of adaptive arm of unfolded protein response (XBP1); 330,000 tested, 0.33% active; AID 463104; activation, % at 20 µM; CHO-XBP1 luciferase reporter, IRE1-XBP1 UPR activation, luminescence; percent of tunicamycin response, DMSO as zero;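 active = versus positive control, 20 µM dose yields 30% or more activation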
#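 Material: CHO-XBP1 cells stably carrying IRE1-XBP1-driven luciferase reporter / Amount: 1000 cells per well / Compound: 20 µM, 1% DMSO / Times: 6 h treatment, 37 °C / Detection: luciferase luminescence / Measure: % activation of reporter signal versus tunicamycin and DMSO controls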
# Rh123 counter: membrane potential counter-screen of mitochondrial pore inhibitors; 5,000 tested, 78% active; inhibition, % at 10 µM; isolated mitochondria, Rhodamine 123 fluorescence; shares compounds with MPTP block; in the data active = inhibition above about 22%
# MPTP swell DR: dose response confirmation of mitochondrial permeability transition pore inhibitors; IC50, µM; AID 651561; shares compounds with MPTP block; isolated mitochondria swelling, absorbance; 780 tested, 58% active; in the data active = IC50 below about 20 µM
# MPTP counter DR: active in counter-screen for permeability transition pore inhibitors; IC50, µM; AID 651564; 780 tested, 49% active; shares compounds with MPTP block; isolated mitochondria counterscreen, fluorescence read-out; in the data active = IC50 below about 80 µM
# Hits are given with their value; i = inactive; nt = not tested or not shown; + = active, no number.
SMILES,CHOP inh,CHOP UPR activ,aDG glyco act,MPTP block,GRIN3A LBD mod,XBP1 UPR activ,Rh123 counter,others
S=C(NCC1CCCO1)N1CCc2ccccc2C1 (stereo unspecified),nt,i,i,i,i,i,nt,
CCOC(=O)C1(C)CCCCN1C(=O)c1cccc(Cl)c1 (stereo unspecified),nt,nt,i,i,nt,nt,nt,
Cc1cn(S(=O)(=O)c2ccc(Br)cc2)cn1,i,i,i,i,i,i,nt,
O=c1[nH]c(C2CCN(S(=O)(=O)c3ccc(S(=O)(=O)NC4CC4)cc3)CC2)nc2c1nnn2Cc1ccccc1,nt,i,i,i,i,i,nt,
CCN(CC)S(=O)(=O)c1cc([N+](=O)[O-])ccc1NNC(=O)Nc1ccc(F)cc1,i,i,i,86,i,i,92,
COc1ccccc1/C=N/Nc1cc(C)nc(N2CCOCC2)n1,i,i,i,i,i,i,nt,
COc1ccc(C2=CC(c3ccc(F)cc3)n3nnnc3N2)cc1 (stereo unspecified),i,i,i,i,i,i,nt,
OCCN1CCN(c2ncnc3c2ncn3[C@H]2CN(Cc3ccc(-c4ccccc4)cc3)C[C@@H](CO)O2)CC1,nt,nt,i,i,nt,nt,nt,
N#C/C(=C\Nc1ccc2cn[nH]c2c1)c1nc(-c2ccccc2)cs1,i,nt,i,i,i,nt,nt,
CN(Cc1ccccc1)C(=O)c1ccc(NC(=O)Cc2ccc(NC(=O)C3CCN(S(=O)(=O)c4cccc([N+](=O)[O-])c4)CC3)cc2)cc1,nt,nt,i,i,i,nt,nt,
Cc1nn(-c2ccc(NC(=O)c3ccncc3)cc2)c(C)c1Cl,nt,i,i,80,i,i,79,
O=S(=O)(c1cc(F)ccc1F)N1CCN(c2ncnc3ccccc23)CC1,nt,i,i,95,i,i,92,
O=C(CCN1C(=O)/C(=C/c2ccc(Cl)cc2)SC1=S)Nc1cccc(C(=O)O)c1,nt,i,i,i,i,i,nt,
CN(Cc1ccc(F)cc1)S(=O)(=O)c1nnc(NC(=O)c2ccccc2Br)s1,nt,i,i,60,i,i,71,
Cc1nc2ccc(NS(=O)(=O)c3ccc4c(c3)OCCO4)cc2s1,i,i,i,96,i,i,97,
Cc1ccc(S(=O)(=O)N2[C@@H](c3cccc(C)c3)C(C(=O)O)=C[C@H]2C(C)(C)C)cc1,nt,i,i,i,i,i,nt,
CC(CCc1ccccc1)NC(=O)C(=O)Nc1ccccc1 (stereo unspecified),i,i,i,i,i,i,nt,
Clc1cccc2c1Sc1ccccc1CC2N1CCNCC1 (stereo unspecified),i,i,i,93,i,i,i,
CCc1sc(C(=O)Nc2nc(-c3ccccn3)cs2)cc1C,nt,i,i,68.1,i,i,i,
COc1ccc(OC)c(NC(=O)CCn2c(=S)[nH]c3ccccc3c2=O)c1,nt,i,i,i,i,i,nt,
Cc1cccc(C(=O)NNC2=C(C(=O)C(F)(F)F)CCC2)c1O,i,i,i,93,i,i,92,
C[C@H]1CN([C@@H](C)CO)C(=O)Cc2cc(NS(=O)(=O)c3cn(C)cn3)ccc2O[C@@H]1CN(C)C(=O)Nc1ccc(F)cc1,nt,i,i,i,i,i,nt,
Cc1nc2ccc(NS(=O)(=O)c3cccc([N+](=O)[O-])c3)cc2s1,nt,i,i,55,i,i,72,
CS(=O)(=O)c1ccc(Cl)c(NC(=O)c2ccc(-n3cncn3)c([N+](=O)[O-])c2)c1,nt,nt,i,i,nt,nt,nt,
CCOc1ccc(Br)cc1/C(C)=N\NC1=NCCN1,i,i,i,108,i,i,67,
SMILES,CHOP inh,CHOP UPR activ,aDG glyco act,MPTP block,GRIN3A LBD mod,XBP1 UPR activ,Rh123 counter,others
Cc1nn(-c2ccccc2)c(C)c1NC(=O)COc1cc(F)ccc1[N+](=O)[O-],nt,i,i,i,i,i,nt,
O=C(Nc1ccc([N+](=O)[O-])cc1)Nc1cnccn1,nt,i,i,69,i,i,89,
COc1ccc(OCC(O)CNC(C)c2ccccc2)cc1 (stereo unspecified),nt,i,i,i,i,i,nt,
COc1ccc(OCC(O)Cn2c(=N)n(Cc3ccccc3)c3ccccc32)cc1 (stereo unspecified),i,i,i,i,i,i,nt,
CCCCc1ccc(NC(=S)NCc2ccc(OC)cc2)cc1,i,i,i,57,i,i,75,
COc1ccc(CCN2CC(C(=O)NCCc3ccccn3)CCC2=O)cc1 (stereo unspecified),nt,i,i,i,i,i,nt,
COc1ccc(OC)c(/C=N/N=C2\SCC(=O)N2Cc2ccco2)c1,i,i,i,i,i,i,nt,
Nc1ccc(-c2nc3ccc(N)cc3[nH]2)cc1,i,i,i,i,i,i,nt,
Cc1ccc(/C=N/NC(=O)CSc2nc3ccccc3c(=O)n2-c2ccccc2)s1,i,i,i,i,i,i,nt,
COc1ccc(CN(C(=O)CSc2nnc(-c3ccccc3C)o2)c2ccc(F)cc2)cc1,i,i,i,i,i,i,nt,
COc1ccc(NC(=O)c2ccc(-c3csc(C)n3)cc2)cc1,nt,i,i,i,i,i,nt,
CC1OC2(OC1C)C(=O)Nc1ccccc12 (stereo unspecified),i,i,i,+,i,i,i,MPTP swell DR=i;MPTP counter DR=i
CN1CCc2c(sc(NC(=O)c3ccc([N+](=O)[O-])o3)c2C(N)=O)C1,nt,i,i,i,i,i,nt,
Cc1ccc(NC(=O)C2(c3ccccc3)CC2(Cl)Cl)cc1C (stereo unspecified),i,i,i,i,i,i,nt,
CN1CCN(CC#CCn2c3ccccc3c3ccccc32)CC1,i,i,i,86,i,i,i,MPTP swell DR=i;MPTP counter DR=i
Cc1cccc(NC(=S)NCCC(c2ccccc2)c2ccccc2)c1,i,i,i,87,i,i,100,
O=C(Nc1ccccc1)N1CC=C(c2ccccc2)CC1,i,i,nt,nt,nt,i,nt,
Cc1ccc(Oc2cc([N+](=O)[O-])cc3c2C(=O)Nc2ccccc2O3)cc1,i,i,i,56,i,i,29,
COc1ccc(CCNC(=O)Nc2cccs2)c(OC)c1,nt,i,i,i,i,i,nt,
CC(=O)Nc1ccc2nc(NC(=O)C(Cl)(Cl)Cl)sc2c1,i,i,i,i,i,i,nt,
